In PMC5629133 (Drugs in R&D, 2017):
Read-outs that look alike come from different tables or passages of the source.

Columns and labels:
AGP F1/S variant mixture = AGP F1/S variant mixture (Homo sapiens, UniProt P02763); experiment: Screening: S-warfarin binding with drug at 100-fold concentration; settings: drug at 100-fold concentration of marker
Summary of the method: (§1)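 Radiolabelled S-disopyramide or S-warfarin binding to human AGP was measured with and without test compound at 100-fold the marker concentration. Incubation was 15 min at 37 °C, followed by ultrafiltration at 2000×g and scintillation counting. Marker binding remaining at 100-fold inhibitor was taken as non-specific. Compounds cutting specific binding by more than 70% went forward to quantitative analysis.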

[1] = target: AGP F1/S variant mixture (S-warfarin binding site) (Homo sapiens, UniProt P02763); experiment: Competitive inhibition of S-warfarin binding to human AGP by ultrafiltration; settings: among the drugs tested
Summary of the method: (§2)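 Human AGP was incubated with radiolabelled S-warfarin or [3H]S-disopyramide, with a series of unlabelled marker levels and test compound at 9.62, 19.2 and 48.1 μM, for 15 min at 37 °C. Ultrafiltration ran at 2000×g for 5 min at 37 °C, with a 30,000 MW cut-off for disopyramide. Mixture and filtrate radioactivity were counted by scintillation. Ki came from a non-linear least-squares competitive inhibition model with a constant non-specific binding term.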

AGP A variant = AGP A variant (Homo sapiens, UniProt P19652); experiment: Screening: S-disopyramide binding with drug at 100-fold concentration; settings: drug at 100-fold concentration of marker
Summary of the method: as §1

human AGP variants = settings: cited from earlier work; for Binding to AGP: used as positive controls
AGP F1/S variants = AGP F1/S variants (Homo sapiens, UniProt P02763); experiment: Effect of other drugs on binding of tamsulosin to human AGP
Summary of the method: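 Commercial human AGP was mixed with unlabelled tamsulosin (40–500 μM solutions added), [3H]tamsulosin, and test compound at 9.62, 19.2 and 48.1 μM, then incubated for 15 min at 37 °C. Ultrafiltration used a 5000 MW cut-off at 2000×g for 5 min at 37 °C. Mixture and filtrate were counted by liquid scintillation. Ki was fitted by non-linear least squares to a competitive inhibition model with non-specific binding held constant.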

[2] = target: AGP A variant (S-disopyramide binding site) (Homo sapiens, UniProt P19652); settings: among the drugs tested
Summary of the method: as §2

## CCC(C)(C)C(=O)O[C@H]1C[C@@H](C)C=C2C=C[C@H](C)[C@H](CC[C@@H]3C[C@@H](O)CC(=O)O3)[C@H]21 [Simvastatin]
AGP F1/S variant mixture
  Inhibition of binding of warfarin: markedly inhibited
[1]
  Binding affinity for the AGP F1/S variant mixture (S-warfarin binding site): relatively high
AGP A variant
  Inhibition of binding of S-disopyramide: markedly inhibited

## CC(C)NCC(O)COc1cccc2ccccc12 (centres unmarked) [propranolol]
AGP F1/S variant mixture
  Inhibition of binding of warfarin: markedly inhibited
AGP A variant
  Inhibition of binding of S-disopyramide: markedly inhibited

## CC(C)N(CCC(C(N)=O)(c1ccccc1)c1ccccn1)C(C)C (centres unmarked) [disopyramide]
Human AGP variants; separate AGP variants
  AGP variant to which the drug binds: bind specifically to the A variant

## COc1ccccc1OCCNCC(O)COc1cccc2[nH]c3ccccc3c12 (centres unmarked) [Carvedilol]
AGP F1/S variants
  Effect on binding of tamsulosin: significantly decreased

## COC(=O)C1=C(C)NC(C)=C(C(=O)OCCN(C)Cc2ccccc2)C1c1cccc([N+](=O)[O-])c1 (centres unmarked) [Nicardipine]
AGP F1/S variant mixture
  Inhibition of binding of warfarin: markedly inhibited
[1]
  Binding affinity for the AGP F1/S variant mixture (S-warfarin binding site): relatively high
AGP A variant
  Inhibition of binding of S-disopyramide: markedly inhibited

## CCN(CC)CCCN(c1ccccc1)C1Cc2ccccc2C1 [Aprindine]
AGP F1/S variants
  Effect on binding of tamsulosin: significantly decreased
[2]
  Binding affinity for the AGP A variant (S-disopyramide binding site): relatively high

## COc1ccc([C@@H]2Sc3ccccc3N(CCN(C)C)C(=O)[C@@H]2OC(C)=O)cc1 [diltiazem]
AGP A variant
  Inhibition of binding of S-disopyramide: specifically inhibited

## CC[C@H]1OC(=O)[C@H](C)[C@@H](O[C@H]2C[C@@](C)(OC)[C@@H](O)[C@H](C)O2)[C@H](C)[C@@H](O[C@@H]2O[C@H](C)C[C@H](N(C)C)[C@H]2O)[C@](C)(O)C[C@@H](C)C(=O)[C@H](C)[C@@H](O)[C@]1(C)O [Erythromycin]
AGP F1/S variant mixture
  Inhibition of binding of warfarin: markedly inhibited
AGP F1/S variants
  Effect on binding of tamsulosin: significantly decreased
AGP A variant
  Inhibition of binding of S-disopyramide: markedly inhibited

## CN(C)CCCN1c2ccccc2Sc2ccc(Cl)cc21 [chlorpromazine]
Human AGP variants; separate AGP variants
  AGP variant to which the drug binds: to both variants

## COc1ccc(Cl)cc1C(=O)NCCc1ccc(S(=O)(=O)NC(=O)NC2CCCCC2)cc1 [Glibenclamide]
AGP A variant
  Inhibition of binding of S-disopyramide: specifically inhibited

## CN(C)CCCN1c2ccccc2CCc2ccccc21 [imipramine]
Human AGP variants; separate AGP variants
  AGP variant to which the drug binds: bind specifically to the A variant
Human AGP variants
  Binding to AGP: bind strongly to AGP

## CSc1ccc2c(c1)N(CCC1CCCCN1C)c1ccccc1S2 (centres unmarked) [Thioridazine]
AGP F1/S variant mixture
  Inhibition of binding of warfarin: markedly inhibited
Human AGP variants
  Binding to AGP: bind strongly to AGP
AGP F1/S variants
  Effect on binding of tamsulosin: significantly decreased
[1]
  Binding affinity for the AGP F1/S variant mixture (S-warfarin binding site): relatively high
[2]
  Binding affinity for the AGP A variant (S-disopyramide binding site): relatively high
AGP A variant
  Inhibition of binding of S-disopyramide: markedly inhibited

## Clc1ccc(COC(Cn2ccnc2)c2ccc(Cl)cc2Cl)c(Cl)c1 (centres unmarked) [Miconazole]
AGP F1/S variant mixture
  Inhibition of binding of warfarin: markedly inhibited
AGP A variant
  Inhibition of binding of S-disopyramide: markedly inhibited

## CN(C)C(=O)C(CCN1CCC(O)(c2ccc(Cl)cc2)CC1)(c1ccccc1)c1ccccc1 [Loperamide]
AGP A variant
  Inhibition of binding of S-disopyramide: specifically inhibited

## CCOc1ccccc1OCCN[C@H](C)Cc1ccc(OC)c(S(N)(=O)=O)c1 [tamsulosin]
AGP F1/S variant mixture
  Inhibition of binding of warfarin: specifically inhibited
Human AGP variants
  AGP variant to which the drug binds: binds specifically to the F1/S variants
[1]
  Binding affinity for the AGP F1/S variant mixture (S-warfarin binding site): relatively high

## C=C[C@H]1C[N@@]2CC[C@H]1C[C@H]2[C@H](O)c1ccnc2ccc(OC)cc12 [Quinine]
AGP F1/S variant mixture
  Inhibition of binding of warfarin: markedly inhibited
[2]
  Binding affinity for the AGP A variant (S-disopyramide binding site): relatively high
AGP A variant
  Inhibition of binding of S-disopyramide: markedly inhibited

## CC(=O)CC(c1ccccc1)c1c(O)c2ccccc2oc1=O (centres unmarked) [warfarin]
Human AGP variants; separate AGP variants
  AGP variant to which the drug binds: to an F1/S variant mixture
AGP F1/S variants
  Effect on binding of tamsulosin: significantly decreased

## CC/C(=C(\c1ccccc1)c1ccc(OCCN(C)C)cc1)c1ccccc1 [tamoxifen]
Human AGP variants
  Binding to AGP: bind strongly to AGP
AGP A variant
  Inhibition of binding of S-disopyramide: specifically inhibited

## CN(C)CCC=C1c2ccccc2CCc2ccccc21 [amitriptyline]
Human AGP variants
  Binding to AGP: bind strongly to AGP
AGP A variant
  Inhibition of binding of S-disopyramide: specifically inhibited
